# Experimental data reported in ChEMBL document CHEMBL1275537, “In vitro activities of tigecycline and 10 other antimicrobials against nonpigmented rapidly growing mycobacteria” (2008).
# Key:
# Type in all cases: functional
# [1] = test system: Mycobacteroides abscessus; test: Antibacterial activity against nonpigmented rapidly growing Mycobacterium abscessus after 3 days by broth microdilution method; settings: 72 h
# Procedure, shortened: (§1)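 MIC by broth microdilution. Strains are collection strains and clinical isolates, grown on 5% sheep blood tryptic soy agar at 35°C for 4 days in room air. Inoculum is made straight from the blood agar plates in cation-supplemented Mueller-Hinton broth with 0.02% Tween 80. Doubling dilutions run 64 to 0.03 µg/ml. Plates are incubated at 30°C in room air and read at 3 days. E. coli ATCC 25922, S. aureus ATCC 29213 and E. faecalis ATCC 29212 serve as controls. MIC50 and MIC90 are given where ≥10 strains were tested, otherwise the range.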
# Mycobacteroides chelonae = test: Antibacterial activity against nonpigmented rapidly growing Mycobacterium chelonae after 3 days by broth microdilution method; settings: 72 h; procedure, shortened: as §1
# [2] = test system: Mycolicibacterium peregrinum; test: Antibacterial activity against nonpigmented rapidly growing Mycobacterium peregrinum after 3 days by broth microdilution method; settings: 72 h; procedure, shortened: as §1
# [3] = test system: Mycolicibacterium fortuitum; test: Antibacterial activity against nonpigmented rapidly growing Mycobacterium fortuitum after 3 days by broth microdilution method; settings: 72 h; procedure, shortened: as §1
# [4] = test system: Mycobacterium mucogenicum; test: Antibacterial activity against nonpigmented rapidly growing Mycobacterium mucogenicum after 3 days by broth microdilution method; settings: Mycolicibacterium mucogenicum, 72 h; procedure, shortened: as §1
# [5] = test system: Mycolicibacterium mageritense; test: Antibacterial activity against nonpigmented rapidly growing Mycobacterium mageritense after 3 days by broth microdilution method; settings: 72 h; procedure, shortened: as §1
# Mycobacterium alvei = test: Antibacterial activity against nonpigmented rapidly growing Mycobacterium alvei after 3 days by broth microdilution method; settings: Mycolicibacterium alvei, 72 h; procedure, shortened: as §1
# [6] = test system: Mycolicibacterium smegmatis; test: Antibacterial activity against nonpigmented rapidly growing Mycobacterium smegmatis after 3 days by broth microdilution method; settings: 72 h; procedure, shortened: as §1
# Mycobacterium porcinum = test: Antibacterial activity against nonpigmented rapidly growing Mycobacterium porcinum after 3 days by broth microdilution method; settings: Mycolicibacterium porcinum, 72 h; procedure, shortened: as §1
# Mycobacterium septicum = test: Antibacterial activity against nonpigmented rapidly growing Mycobacterium septicum after 3 days by broth microdilution method; settings: Mycolicibacterium septicum, 72 h; procedure, shortened: as §1
# Mycobacterium wolinskyi = test: Antibacterial activity against nonpigmented rapidly growing Mycobacterium wolinskyi after 3 days by broth microdilution method; settings: Mycolicibacterium wolinskyi, 72 h; procedure, shortened: as §1
MIC50 [1] [mg/L],MIC90 [1] [mg/L],MIC50 (Mycobacteroides chelonae) [mg/L],MIC90 (Mycobacteroides chelonae) [mg/L],MIC50 [2] [mg/L],MIC90 [2] [mg/L],MIC50 [3] [mg/L],MIC90 [3] [mg/L],MIC [4] [mg/L],MIC [5] [mg/L],MIC (Mycobacterium alvei) [mg/L],MIC [6] [mg/L],MIC (Mycobacterium porcinum) [mg/L],MIC (Mycobacterium septicum) [mg/L],MIC (Mycobacterium wolinskyi) [mg/L],Structure (SMILES)
0.06,0.5,0.12,0.5,0.06,0.06,≤ 0.03,0.25,≤ 0.03,≤ 0.03,≤ 0.03,≤ 0.03,0.06,≤ 0.03,0.12,CN(C)c1cc(NC(=O)CNC(C)(C)C)c(O)c2c1C[C@H]1C[C@H]3[C@H](N(C)C)C(O)=C(C(N)=O)C(=O)[C@@]3(O)C(O)=C1C2=O [TIGECYCLINE]
1,16,0.5,32,1,16,64,> 64,≤ 0.03,32,≤ 0.03,0.12,8,2,128,CC[C@H]1OC(=O)[C@H](C)[C@@H](O[C@H]2C[C@@](C)(OC)[C@@H](O)[C@H](C)O2)[C@H](C)[C@@H](O[C@@H]2O[C@H](C)C[C@H](N(C)C)[C@H]2O)[C@](C)(O)C[C@@H](C)C(=O)[C@H](C)[C@@H](O)[C@]1(C)O [ERYTHROMYCIN]
8,16,4,16,4,8,16,32,1,8,4,≤ 0.03,1,0.5,8,NC[C@H]1O[C@H](O[C@H]2[C@H](O)[C@@H](O[C@H]3O[C@H](CO)[C@@H](O)[C@H](N)[C@H]3O)[C@H](N)C[C@@H]2N)[C@H](N)C[C@@H]1O [TOBRAMYCIN]

# The remaining lines, values behind:
Structure (SMILES),MIC50 [1] [mg/L],MIC90 [1] [mg/L],MIC50 (Mycobacteroides chelonae) [mg/L],MIC90 (Mycobacteroides chelonae) [mg/L],MIC50 [2] [mg/L],MIC90 [2] [mg/L],MIC50 [3] [mg/L],MIC90 [3] [mg/L],MIC [4] [mg/L],MIC [5] [mg/L],MIC (Mycobacterium alvei) [mg/L],MIC [6] [mg/L],MIC (Mycobacterium porcinum) [mg/L],MIC (Mycobacterium septicum) [mg/L],MIC (Mycobacterium wolinskyi) [mg/L]
C[C@H]1c2cccc(O)c2C(=O)C2=C(O)[C@]3(O)C(=O)C(C(N)=O)=C(O)[C@@H](N(C)C)[C@@H]3[C@@H](O)[C@@H]21.O [DOXYCYCLINE],> 64,> 64,8,64,8,32,4,64,≤ 0.03,≤ 0.03,≤ 0.03,≤ 0.03,8,32,0.25
C[C@H]1COc2c(N3CCN(C)CC3)c(F)cc3c(=O)c(C(=O)O)cn1c23.C[C@H]1COc2c(N3CCN(C)CC3)c(F)cc3c(=O)c(C(=O)O)cn1c23.O [LEVOFLOXACIN],16,32,0.5,8,0.06,0.25,0.06,0.25,0.06,≤ 0.03,≤ 0.03,≤ 0.03,0.06,0.12,0.06
O=C(O)c1cn(C2CC2)c2cc(N3CCNCC3)c(F)cc2c1=O [CIPROFLOXACIN],2,8,0.12,2,≤ 0.03,0.06,≤ 0.03,0.12,≤ 0.03,≤ 0.03,≤ 0.03,0.12,≤ 0.03,0.12,0.25
CC[C@H]1OC(=O)[C@H](C)[C@@H](O[C@H]2C[C@@](C)(OC)[C@@H](O)[C@H](C)O2)[C@H](C)[C@@H](O[C@@H]2O[C@H](C)C[C@H](N(C)C)[C@H]2O)[C@](C)(O)C[C@@H](C)CN(C)[C@H](C)[C@@H](O)[C@]1(C)O [AZITHROMYCIN],0.5,2,0.5,16,0.5,64,8,> 64,≤ 0.03,2,≤ 0.03,0.06,32,0.5,128
NCC[C@H](O)C(=O)N[C@@H]1C[C@H](N)[C@@H](O[C@H]2O[C@H](CN)[C@@H](O)[C@H](O)[C@H]2O)[C@H](O)[C@H]1O[C@H]1O[C@H](CO)[C@@H](O)[C@H](N)[C@H]1O [AMIKACIN],2,8,1,16,0.5,1,1,2,0.25,0.5,≤ 0.5,≤ 0.03,0.25,1,1
CO[C@@]1(NC(=O)Cc2cccs2)C(=O)N2C(C(=O)O)=C(COC(N)=O)CS[C@@H]21 [CEFOXITIN],–,–,–,–,–,–,–,–,0.5,1,2,1,2,32,1
CC[C@H]1OC(=O)[C@H](C)[C@@H](O[C@H]2C[C@@](C)(OC)[C@@H](O)[C@H](C)O2)[C@H](C)[C@@H](O[C@@H]2O[C@H](C)C[C@H](N(C)C)[C@H]2O)[C@](C)(OC)C[C@@H](C)C(=O)[C@H](C)[C@@H](O)[C@]1(C)O [CLARITHROMYCIN],≤ 0.03,1,0.06,4,0.06,2,2,16,≤ 0.03,2,≤ 0.03,≤ 0.03,0.5,≤ 0.03,32
